Results reported in ChEMBL document CHEMBL4024792, “(N-Hydroxycarbonylbenylamino)quinolines as Selective Histone Deacetylase 6 Inhibitors Suppress Growth of Multiple Myeloma in Vitro and in Vivo” (J Med Chem, 2018).
Values belong to the molecule of their own block, whether it stands above or below them. Calls of active or inactive are those of the source. The calls are words filed in the database; no cut-off is given here.

Tests used:
[1] = molecular target: T1, Protein deacetylase HDAC6 (Homo sapiens, UniProt Q9UBN7); experiment: Inhibition of full length recombinant human N-terminal GST-tagged HDAC6 expressed in baculovirus infected insect cells using RHK-K(Ac)-AMC as substrate after 90 mins by fluorescence assay
T1 sequence (Q9UBN7 whole entry): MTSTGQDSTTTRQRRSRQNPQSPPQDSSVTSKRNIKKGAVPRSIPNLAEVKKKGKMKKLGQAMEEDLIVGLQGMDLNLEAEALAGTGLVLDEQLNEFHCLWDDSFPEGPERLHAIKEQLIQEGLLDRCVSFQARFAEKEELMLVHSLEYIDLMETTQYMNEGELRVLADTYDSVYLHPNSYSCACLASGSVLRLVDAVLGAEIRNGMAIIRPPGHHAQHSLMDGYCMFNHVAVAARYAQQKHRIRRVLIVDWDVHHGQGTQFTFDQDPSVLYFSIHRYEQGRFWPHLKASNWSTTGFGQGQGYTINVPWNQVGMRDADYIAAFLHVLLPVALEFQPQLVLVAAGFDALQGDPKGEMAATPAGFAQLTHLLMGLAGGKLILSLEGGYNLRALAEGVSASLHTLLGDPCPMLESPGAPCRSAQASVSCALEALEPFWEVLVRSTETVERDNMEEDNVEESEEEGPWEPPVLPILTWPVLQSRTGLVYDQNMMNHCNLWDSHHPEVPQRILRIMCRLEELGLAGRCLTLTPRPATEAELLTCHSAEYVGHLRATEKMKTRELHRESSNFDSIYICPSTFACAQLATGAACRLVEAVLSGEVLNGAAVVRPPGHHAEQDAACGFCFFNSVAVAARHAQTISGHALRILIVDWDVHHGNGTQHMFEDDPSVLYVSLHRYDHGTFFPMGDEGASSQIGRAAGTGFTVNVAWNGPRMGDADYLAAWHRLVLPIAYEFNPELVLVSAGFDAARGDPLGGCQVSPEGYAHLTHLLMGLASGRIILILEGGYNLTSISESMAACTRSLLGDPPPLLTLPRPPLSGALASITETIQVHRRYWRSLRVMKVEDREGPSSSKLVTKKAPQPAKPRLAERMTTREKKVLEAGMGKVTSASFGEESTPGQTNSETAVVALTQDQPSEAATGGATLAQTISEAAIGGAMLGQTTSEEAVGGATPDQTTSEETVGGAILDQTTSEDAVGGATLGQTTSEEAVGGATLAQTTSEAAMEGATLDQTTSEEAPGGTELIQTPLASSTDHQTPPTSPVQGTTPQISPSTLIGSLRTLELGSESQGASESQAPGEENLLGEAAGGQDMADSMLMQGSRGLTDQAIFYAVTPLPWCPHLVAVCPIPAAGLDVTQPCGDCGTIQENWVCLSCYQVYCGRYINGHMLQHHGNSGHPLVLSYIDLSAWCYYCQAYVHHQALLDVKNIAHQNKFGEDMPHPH

RPMI-8226 [2] = experiment: Antiproliferative activity against human RPMI8226 cells after 48 hrs by SRB assay; assay type: functional; details: RPMI-8226, 48 h
Summary of the method: (§1)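 Cells were exposed to test compounds at the indicated concentrations for 48 h. They were then fixed with 10% trichloroacetic acid, stained 30 min with 0.4% SRB in 1% AcOH, and washed with 1% AcOH. Bound dye was solubilized in 10 mM Tris base and OD read at 510 nm. Lines cultured in RPMI 1640 with 20% FBS and penicillin/streptomycin, 37°C, 5% CO2.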

U-266 [3] = experiment: Antiproliferative activity against human U266 cells after 48 hrs by SRB assay; assay type: functional; details: U-266, 48 h; summary of the method: as §1
NCI-H929 [4] = experiment: Antiproliferative activity against human NCI-H929 cells after 48 hrs by SRB assay; assay type: functional; details: NCI-H929, 48 h; summary of the method: as §1
[5] = Antiproliferative activity against human HS5 cells after 48 hrs by SRB assay; assay type: cell-based; summary of the method: as §1
[6] = Apparent permeability from basolateral to apical side in human Caco2 cells at 10 uM after 2 hrs by LC-MS/MS analysis; assay type: ADME, cell-based; details: Caco-2
Summary of the method: (§2)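 Caco-2 cells seeded at 8.4 × 10^4 cells/cm2 on polycarbonate inserts for 21 days. For A→B, donor was apical (HBSS/MES pH 6.5, 10 µM compound) and receiver basolateral (HBSS/HEPES pH 7.4). For B→A, donor was basolateral (HBSS/HEPES pH 7.4, 10 µM) and receiver apical (HBSS/MES pH 6.5). Incubated at 37 °C for 2 h. Receiver sampled at 30, 60, 90 and 120 min, donor at 0 and 120 min.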

[7] = Apparent permeability from basolateral to apical side in human Caco2 cells assessed as drug recovery at 10 uM after 2 hrs by LC-MS/MS analysis; assay type: ADME, cell-based; details: Caco-2, read-out: Drug recovery; summary of the method: as §2
[8] = Efflux ratio of apparent permeability from in human Caco2 cells at 10 uM after 2 hrs by LC-MS/MS analysis; assay type: ADME, cell-based; details: Caco-2; summary of the method: as §2
[9] = Apparent permeability from apical to basolateral side in human Caco2 cells at 10 uM after 2 hrs by LC-MS/MS analysis; assay type: ADME, cell-based; details: Caco-2; summary of the method: as §2
[10] = Apparent permeability from apical to basolateral side in human Caco2 cells assessed as drug recovery at 10 uM after 2 hrs by LC-MS/MS analysis; assay type: ADME, cell-based; details: Caco-2, read-out: Drug recovery; summary of the method: as §2
U-266 [11] = experiment: Induction of apoptosis in human U266 cells at 2.5 nM after 24 hrs by Annexin V/propidium iodide staining based flow cytometry; assay type: functional, cell-based
NCI-H929 [12] = experiment: Cell cycle arrest in human NCI-H929 cells assessed as accumulation at sub-G1 phase at 2.5 nM after 24 hrs by propidium iodide staining based flow cytometry (reference value: 5.59%); assay type: functional
RPMI-8226 [13] = experiment: Induction of apoptosis in human RPMI8226 cells at 2.5 nM after 24 hrs by Annexin V/propidium iodide staining based flow cytometry; assay type: functional, cell-based
U-266 [14] = experiment: Cell cycle arrest in human U266 cells assessed as accumulation at G0/G1 phase at 2.5 nM after 24 hrs by propidium iodide staining based flow cytometry (reference value: 40.29%); assay type: functional
NCI-H929 [15] = experiment: Cell cycle arrest in human NCI-H929 cells assessed as accumulation at G2/M phase at 2.5 nM after 24 hrs by propidium iodide staining based flow cytometry (reference value: 31.63%); assay type: functional
RPMI-8226 [16] = experiment: Cell cycle arrest in human RPMI8226 cells assessed as accumulation at S phase at 2.5 nM after 24 hrs by propidium iodide staining based flow cytometry (reference value: 19.53%); assay type: functional
U-266 [17] = experiment: Cell cycle arrest in human U266 cells assessed as accumulation at S phase at 2.5 nM after 24 hrs by propidium iodide staining based flow cytometry (reference value: 14.05%); assay type: functional
NCI-H929 [18] = experiment: Cell cycle arrest in human NCI-H929 cells assessed as accumulation at G0/G1 phase at 2.5 nM after 24 hrs by propidium iodide staining based flow cytometry (reference value: 49.39%); assay type: functional
NCI-H929 [19] = experiment: Induction of apoptosis in human NCI-H929 cells at 2.5 nM after 24 hrs by Annexin V/propidium iodide staining based flow cytometry; assay type: functional, cell-based
RPMI-8226 [20] = experiment: Cell cycle arrest in human RPMI8226 cells assessed as accumulation at G2/M phase at 2.5 nM after 24 hrs by propidium iodide staining based flow cytometry (reference value: 23.94%); assay type: functional
NCI-H929 [21] = experiment: Cell cycle arrest in human NCI-H929 cells assessed as accumulation at S phase at 2.5 nM after 24 hrs by propidium iodide staining based flow cytometry (reference value: 13.5%); assay type: functional
RPMI-8226 [22] = experiment: Cell cycle arrest in human RPMI8226 cells assessed as accumulation at sub-G1 phase at 2.5 nM after 24 hrs by propidium iodide staining based flow cytometry (reference value: 12.25%); assay type: functional
U-266 [23] = experiment: Cell cycle arrest in human U266 cells assessed as accumulation at G2/M phase at 2.5 nM after 24 hrs by propidium iodide staining based flow cytometry (reference value: 35.13%); assay type: functional
RPMI-8226 [24] = experiment: Cell cycle arrest in human RPMI8226 cells assessed as accumulation at G0/G1 phase at 2.5 nM after 24 hrs by propidium iodide staining based flow cytometry (reference value: 44.67%); assay type: functional
RPMI-8226 [25] = experiment: Antitumor activity against human RPMI8226 cells xenografted in nude mouse assessed as tumor growth inhibition at 1 mg/kg, iv or ip administered once in week for 35 days relative to control; assay type: functional; details: RPMI-8226, 840 h, read-out: TGI
Summary of the method: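 RPMI 8226 cells (1 × 10^7) implanted s.c. in eight-week-old male nude mice. At mean tumor volume 200 mm3, mice randomized into four groups (n = 8). Caliper measurement every 3–4 days, volume L×W²/2. %TGI computed from treated versus control volume changes relative to time 0.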

Mus musculus = experiment: Toxicity in nude mouse xenografted with human RPMI8226 cells assessed as death at 1 mg/kg, iv or ip administered once in week for 35 days; assay type: organism-based; details: in vivo, 840 h
Summary of the method: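 Male nude mice, eight weeks old, received 1 × 10^7 RPMI 8226 cells subcutaneously. At a mean tumour volume of 200 mm3 they were randomised into four groups (n = 8). Dosing was 1 mg/kg i.v./i.p. once weekly, with vehicle 0.5% EtOH/0.5% Cremophor in 5% dextran. Treatment-related deaths were recorded, and caliper measurements were taken every 3–4 days.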

IC50 [1]: 0.0196 µM
SMILES: O=C(NO)c1ccc(CNc2cccc3c2CCC3)cc1

IC50 [1]: 0.0114 µM
SMILES: Cc1ccc2cccc(NCc3ccc(C(=O)NO)cc3)c2n1

IC50 [1]: 0.00325 µM
SMILES: O=C(NO)c1ccc(CNc2ccc3cccnc3c2)cc1

IC50 [1]: 0.0215 µM
SMILES: O=C(NO)c1ccc(CNc2ccnc3ccccc23)cc1

IC50 [1]: 0.403 µM
SMILES: O=C(NO)c1ccc(CNc2cnc3ccccc3c2)cc1

IC50 [1]: 0.00233 µM
SMILES: O=C(NO)c1ccc(CNc2cccc3cnccc23)cc1

IC50 [1]: 0.00335 µM
SMILES: O=C(NO)c1ccc(CNc2cccc3ccncc23)cc1

IC50 [1]: 0.00356 µM
SMILES: O=C(NO)c1ccc(CNc2cccc3cn[nH]c23)cc1

IC50 [1]: 0.00231 µM
SMILES: O=C(NO)c1ccc(CNc2cncc3ccccc23)cc1

IC50 [1]: 0.00589 µM
SMILES: O=C(NO)c1ccc(CNc2cccc3nccnc23)cc1

IC50 [1]: 0.00478 µM
SMILES: O=C(NO)c1ccc(CNc2ccc3ncccc3c2)cc1

The next lines start with the molecule.

SMILES: O=C(NO)c1ccc(COc2cccc3cccnc23)cc1
IC50 [1]: 0.00283 µM

SMILES: O=C(NO)c1ccc(NCc2cccc3cccnc23)cc1
IC50 [1]: 0.0074 µM

SMILES: O=C(NO)c1cccc(CNc2cccc3cccnc23)c1
IC50 [1]: 1.13 µM

SMILES: O=C(NO)c1ccc(CNc2ccc3ccccc3n2)cc1
IC50 [1]: 0.00424 µM

SMILES: O=C(NO)c1ccc(C(=O)Nc2cccc3ncccc23)cc1
IC50 [1]: 0.525 µM

SMILES: O=C(CCCCCCNC(=O)c1cnc(N(c2ccccc2)c2ccccc2)nc1)NO [RICOLINOSTAT]
GI50 (RPMI-8226 [2]): 6.4 µM
GI50 (U-266 [3]): > 100 µM
GI50 (NCI-H929 [4]): > 100 µM
GI50 at 48 h [5]: > 100 µM

SMILES: O=C(/C=C/c1ccc(CNc2cccc3ncccc23)cc1)NO
IC50 [1]: 0.0253 µM

SMILES: O=C(NO)c1ccc(CCc2cccc3cccnc23)cc1
IC50 [1]: 0.0417 µM

SMILES: O=C(/C=C/c1ccc(CNc2cccc3cccnc23)cc1)NO
IC50 [1]: 0.0417 µM

SMILES: COC(=O)c1ccccc1-c1c2ccc(=N)cc-2oc2cc(N)ccc12.Cl [RHODAMINE123]
Papp B→A at 2 h, 10 µM [6]: 7.52 ×10⁻⁶ cm/s
recovery at 2 h, 10 µM [7]: 93.9%
efflux ratio at 2 h, 10 µM [8]: 6.5
Papp A→B at 2 h, 10 µM [9]: 1.16 ×10⁻⁶ cm/s
recovery at 2 h, 10 µM [10]: 89.8%

SMILES: O=C(NO)c1ccc(C(=O)Nc2cccc3cccnc23)cc1
IC50 [1]: 0.265 µM

SMILES: O=C(NO)c1ccc(Nc2cccc3cccnc23)cc1
IC50 [1]: 0.129 µM

SMILES: CC(C)C[C@H](NC(=O)[C@H](Cc1ccccc1)NC(=O)c1cnccn1)B(O)O [BORTEZOMIB]
Activity (U-266 [11]): Active
Activity (NCI-H929 [12]): 42.44%
Activity (RPMI-8226 [13]): Active
Activity (U-266 [14]): 32.66%
Activity (NCI-H929 [15]): 16.32%
Activity (RPMI-8226 [16]): 15.19%
Activity (U-266 [17]): 7.8%
Activity (NCI-H929 [18]): 29.87%
Activity (NCI-H929 [19]): Active
Activity (RPMI-8226 [20]): 31.53%
Activity (NCI-H929 [21]): 11.59%
Activity (RPMI-8226 [22]): 10.55%
Activity (U-266 [23]): 32.22%
Activity (RPMI-8226 [24]): 42.97%
inhibition in vivo at 1 mg/kg (RPMI-8226 [25]): 70.1%
Activity (Mus musculus): Toxic

SMILES: O=C(NO)c1ccc(CNc2cccc3c2CCCC3)cc1
IC50 [1]: 0.0253 µM

SMILES: O=C(NO)c1ccc(CSc2cccc3cccnc23)cc1
IC50 [1]: 0.00948 µM
